Assay results pooled from the literature.
Protocols differ between the studies behind these lines.
Target: Serine/threonine-protein kinase PLK2 (PLK2, Homo sapiens, UniProt Q9NYY3)

| SMILES | assay | conditions | measurement | result |
| --- | --- | --- | --- | --- |
| Cn1cc(-c2cc(F)cc(N3CCn4c(cc5c4CCCC5)C3=O)c2CO)cc(Nc2ccc(N3CCN(C4COC4)CC3)cn2)c1=O | enzyme activity, inhibitor | 0.1 µM | inhibition | 18% |
| N#CC1(c2ccccn2)CCN(Cc2cc(C(=O)O)c(=O)n3ccccc23)CC1 | cell-free assay, competition with immobilised ligand | 1 µM | remaining binding | 80% |
| COc1ncccc1-c1cnn2ccc(N3CCN(C(=O)OC(C)C)CC3)nc12 | binding, competition with immobilised ligand | 1 µM | remaining binding | 96% |
| Nc1ncc(-c2nc(N3CCOCC3)nc(N3CCOCC3)n2)c(C(F)F)n1 | binding, competition with immobilised ligand | 10 µM | remaining binding | 73% |
| Cc1nn(C)cc1-c1nc2c(N3CCN(Cc4ccc(Cl)cc4)CC3)c(Cl)cnc2[nH]1 | binding, competition with immobilised ligand | 1 µM | remaining binding | 93% |
| O=c1[nH]c2ccccc2n1C1CCN(Cc2ccc(-c3[nH]c4cc5ncnc5cc4nc3-c3ccccc3)cc2)CC1 | cell-free assay | 0.5 µM | remaining signal | 95.5% |
| Cn1cc(-c2cccc(N3CCc4c(sc5c4CC(C)(C)C5)C3=O)c2CO)cc(Nc2ccncn2)c1=O | enzyme activity, inhibitor | 1 µM | inhibition | 21% |
| Cn1cncc1[C@@](O)(COc1ccc(C#N)cc1-c1ccc(OC(F)(F)F)cc1)c1ccc(C#N)cc1 | cell-free assay, competition with immobilised ligand | 1 µM | remaining binding | 86% |
| CC(C)(C)c1cc(C=C(C#N)C#N)cc(Br)c1O | enzyme activity, inhibitor | 0.5 µM | remaining activity | 92.6% |
